# In ChEMBL document CHEMBL3797027, “Potent anti-proliferative actions of a non-diuretic glucosamine derivative of ethacrynic acid” (Bioorg Med Chem Lett, 2016):
# Calls of active or inactive are those of the source. No cut-off for these calls is given here.
# Legend:
# [1] = target: Glutathione S-transferase P (Homo sapiens) (UniProt P09211); assay: Inhibition of GSTP1 in human HCT116 cells assessed as reduction in GST-pi activity pre-incubated for 3 hrs followed by chlorodinitrobenzene and reduced glutathione addition by photometric assay; settings: HCT-116
# MDA-MB-231 [2] = assay: Cytotoxic activity against human MDA-MB-231 cells assessed as inhibition of cell proliferation incubated for 72 hrs by MTT assay; format: functional, cell-based; settings: MDA-MB-231, 72 h
# Summary of the method: (§1)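 MTT cell survival assay. IC50 is the concentration that inhibits tumour cell proliferation by 50%, read from cell survival curves. Values are given as mean ± SD of three independent experiments.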
# HT-29 = assay: Potency index, ratio of IC50 for ethacrynic acid to IC50 for test compound for cytotoxic activity against human HT-29 cells assessed as inhibition of cell proliferation incubated for 72 hrs by MTT assay; format: functional
# Summary of the method: (§2)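 Index is the reference IC50 divided by the test IC50. Both IC50s were taken from MTT cell survival curves, each as mean ± SD of three independent experiments.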
# MDA-MB-231 [3] = assay: Potency index, ratio of IC50 for ethacrynic acid to IC50 for test compound for cytotoxic activity against human MDA-MB-231 cells assessed as inhibition of cell proliferation incubated for 72 hrs by MTT assay; format: functional
# MDA-MB-468 [4] = assay: Potency index, ratio of IC50 for ethacrynic acid to IC50 for test compound for cytotoxic activity against human MDA-MB-468 cells assessed as inhibition of cell proliferation incubated for 72 hrs by MTT assay; format: functional
# [5] = Potency index, ratio of IC50 for ethacrynic acid to IC50 for test compound for cytotoxic activity against human HT1080 cells assessed as inhibition of cell proliferation incubated for 72 hrs by MTT assay; format: functional, HT-1080
# Summary of the method: as §2
# HCT-116 [6] = assay: Induction of ROS generation in human HCT116 cells at 20 and 40 uM incubated for 3 hrs by DCFDA staining based flow cytometry; format: functional, cell-based
# Summary of the method: (§3)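 Cells were exposed for 3 h to compound, or to 25 µM H2O2 as positive control. Where indicated, 3 mM N-acetylcysteine was given 1 h before treatment. Pellets were stained with DCF-DA for 30 min, and intracellular ROS was read as fluorescence shift by flow cytometry against untreated controls.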
# HCT-116 [7] = assay: Reduction in cellular total thiol levels in human HCT116 cells at 40 uM incubated for 3 hrs by Ellman's reagent based assay; format: functional
# Summary of the method: (§4)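 Cells exposed to 0–40 µM compound for 3 h, then trypsinized. Total thiols in cell extracts were quantified with Ellman's reagent.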
# HCT-116 [8] = assay: Increase in p21 (waf1/cip1) protein expression in wild type p53 expressing human HCT116 cells at 10 to 40 uM by Western blot method; format: functional, cell-based
# Summary of the method: (§5)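 H1299 (p53-null), HCT116 (p53 wild type) and MDA-MB-231 (p53 mutant) cells were treated, then lysates were immunoblotted for p53, p21, PUMA and PARP. β-Actin served as loading control.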
# NCI-H1299 [9] = assay: Induction of ROS generation in human H1299 cells at 20 and 40 uM incubated for 3 hrs after pre-incubation with 3 mM NAC for 1 hr by DCFDA staining based fluorescence microscopy; format: functional, cell-based
# Summary of the method: (§6)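 After 3 h exposure at different concentrations, DCFH-DA fluorescence was imaged by fluorescence microscopy. H2O2 (25 µM) served as positive control. In some wells, cells were pretreated with 3 mM N-acetylcysteine before compound addition.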
# NCI-H1299 [10] = assay: Induction of ROS generation in human H1299 cells at 20 and 40 uM incubated for 3 hrs by DCFDA staining based flow cytometry; format: functional, cell-based
# Summary of the method: as §3
# MDA-MB-231 [11] = assay: Increase in cleaved PARP protein expression in p53 mutant expressing human MDA-MB-231 cells at 10 to 40 uM by Western blot method; format: functional, cell-based
# Summary of the method: as §5
# [12] = Cytotoxic activity against human HCT116 cells assessed as inhibition of cell proliferation incubated for 72 hrs by MTT assay; format: functional, cell-based; settings: HCT-116, 72 h
# Summary of the method: as §1
# [13] = Cytotoxic activity against human H1299 cells assessed as inhibition of cell proliferation incubated for 72 hrs by MTT assay; format: functional, cell-based; settings: NCI-H1299, 72 h
# Summary of the method: as §1
# NCI-H1299 [14] = assay: Reduction in cellular total thiol levels in human H1299 cells at 40 uM incubated for 3 hrs by Ellman's reagent based assay; format: functional
# Summary of the method: as §4
# MDA-MB-468 [15] = assay: Cytotoxic activity against human MDA-MB-468 cells assessed as inhibition of cell proliferation incubated for 72 hrs by MTT assay; format: functional, cell-based; settings: MDA-MB-468, 72 h
# Summary of the method: as §1
# Mus musculus [16] = assay: Toxic diuretic effect in 12 hrs fasted CD1 mouse assessed as increase in urine output at 10 mg/kg, ip measured 6 to 24 hrs post dose relative to untreated control; format: toxicity, organism-based; settings: in vivo
# Summary of the method: (§7)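 Female CD-1 mice fasted 12 h, then given compound IP at 10 mg/kg in PEG/EtOH/H2O (54:14:32). Vehicle control group included. Mice were housed singly in metabolic cages with free access to water. Voided urine was collected in graduated tubes under the cages over 0–6 h and 6–24 h after injection.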
# MDA-MB-231 [17] = assay: Induction of ROS generation in human MDA-MB-231 cells at 20 and 40 uM incubated for 3 hrs by DCFDA staining based fluorescence microscopy; format: functional, cell-based
# Summary of the method: as §6
# [18] = Cytotoxic activity against human SKBR3 cells assessed as inhibition of cell proliferation incubated for 72 hrs by MTT assay; format: functional, cell-based; settings: SK-BR-3, 72 h
# Summary of the method: as §1
# NCI-H1299 [19] = assay: Induction of ROS generation in human H1299 cells at 20 and 40 uM incubated for 3 hrs after pre-incubation with 3 mM NAC for 1 hr by DCFDA staining based flow cytometry; format: functional, cell-based
# Summary of the method: as §3
# MDA-MB-231 [20] = assay: Induction of ROS generation in human MDA-MB-231 cells at 20 and 40 uM incubated for 3 hrs by DCFDA staining based flow cytometry; format: functional, cell-based
# Summary of the method: as §3
# NCI-H1299 [21] = assay: Increase in PUMA protein expression in p53 deficient human H1299 cells at 10 to 40 uM by Western blot method; format: functional, cell-based
# Summary of the method: as §5
# Mus musculus [22] = assay: Toxicity in mouse assessed as induction of diarrhea at 120 mg/kg/week for 2 weeks; format: organism-based; settings: in vivo, 336 h
# Mus musculus [23] = assay: Toxicity in mouse assessed as induction of weight loss at 120 mg/kg/week for 2 weeks; format: organism-based; settings: in vivo, 336 h
# MDA-MB-231 [24] = assay: Induction of cell cycle arrest in p53 mutant expressing human MDA-MB-231 cells assessed as accumulation at G2/M phase incubated for 24 hrs by propidium iodide staining based flow cytometry; format: functional
# HCT-116 [25] = assay: Induction of ROS generation in human HCT116 cells at 20 and 40 uM incubated for 3 hrs after pre-incubation with 3 mM NAC for 1 hr by DCFDA staining based flow cytometry; format: functional, cell-based
# Summary of the method: as §3
# [26] = Potency index, ratio of IC50 for ethacrynic acid to IC50 for test compound for cytotoxic activity against human HCT116 cells assessed as inhibition of cell proliferation incubated for 72 hrs by MTT assay; format: functional, HCT-116
# Summary of the method: as §2
# Mus musculus [27] = assay: Toxic diuretic effect in 12 hrs fasted CD1 mouse assessed as increase in urine output at 10 mg/kg, ip measured 0 to 6 hrs post dose relative to untreated control; format: toxicity, organism-based; settings: in vivo
# Summary of the method: as §7
# [28] = Cytotoxic activity against human GBM10 cells assessed as inhibition of cell proliferation incubated for 72 hrs by MTT assay; format: functional, cell-based; settings: GBM10, 72 h
# Summary of the method: as §1
# NCI-H1299 [29] = assay: Reduction in cellular total thiol levels in human H1299 cells incubated for 3 hrs by Ellman's reagent based assay; format: functional, cell-based
# Summary of the method: as §4
# HCT-116 [30] = assay: Increase in cleaved PARP protein expression in wild type p53 expressing human HCT116 cells at 10 to 40 uM by Western blot method; format: functional, cell-based
# Summary of the method: as §5
# Sequence of Glutathione S-transferase P (Homo sapiens) (P09211 2-210 limits assumed): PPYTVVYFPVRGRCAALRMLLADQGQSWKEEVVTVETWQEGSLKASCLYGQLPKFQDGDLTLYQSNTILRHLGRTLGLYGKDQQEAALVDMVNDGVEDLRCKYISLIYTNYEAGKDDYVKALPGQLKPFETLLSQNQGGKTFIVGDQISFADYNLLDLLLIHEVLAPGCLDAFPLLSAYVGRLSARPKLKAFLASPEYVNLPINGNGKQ
structure (smiles),measurement,setting,value
C=C(CC)C(=O)c1ccc(OCC(=O)N[C@@H]2[C@@H](O)[C@H](O)[C@@H](CO)O[C@H]2O)c(Cl)c1Cl,Activity,[1],Dose-dependent effect
same,IC50,MDA-MB-231 [2],12.2 µM
same,Ratio IC50,HT-29,3
same,Ratio IC50,MDA-MB-231 [3],3
same,Ratio IC50,MDA-MB-468 [4],3
same,Ratio IC50,[5],3
same,Activity,HCT-116 [6],Active
same,Imax,HCT-116 [7],58%
same,Activity,HCT-116 [8],Active
same,Activity,NCI-H1299 [9],inactive
same,Activity,NCI-H1299 [10],Active
same,Activity,MDA-MB-231 [11],Active
same,IC50,[12],10.3 µM
same,IC50,[13],11.5 µM
same,Imax,NCI-H1299 [14],58%
same,IC50,MDA-MB-468 [15],18.4 µM
same,Activity,Mus musculus [16],Non-toxic
same,Activity,MDA-MB-231 [17],Active
same,IC50,[18],16.1 µM
same,Activity,NCI-H1299 [19],inactive
same,Activity,MDA-MB-231 [20],Active
same,Activity,NCI-H1299 [21],Active
same,Activity,Mus musculus [22],Non-toxic
same,Activity,Mus musculus [23],Non-toxic
same,Activity,MDA-MB-231 [24],Dose-dependent effect
same,Activity,HCT-116 [25],inactive
same,Ratio IC50,[26],3
same,Activity,Mus musculus [27],Non-toxic
same,IC50,[28],15.2 µM
same,Activity,NCI-H1299 [29],Dose-dependent effect
same,Activity,HCT-116 [30],Active
